The assay is described as follows: Vasodilatory effect in pig pulmonary artery assessed as inhibition of PGF2-alpha-induced contraction. The class given is functional, tissue-based, Sus scrofa. The settings on record: for pD2: Sus scrofa. The procedure, abridged: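 Porcine lungs from slaughterhouse; small pulmonary artery branches cut into rings (2–3 mm long, 1.5–2 mm diameter), tension measured in organ baths. Rings precontracted with PGF2α; test compounds added cumulatively at contraction plateau (up to 1 mM), DMSO as solvent. Endothelium checked by 10 nM bradykinin relaxation; denuded rings by gentle rubbing, pretreated with 0.2 mM L-NAME. Potency expressed as pD2.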

For the compound `CC(C)CO[N+](=O)[O-]`, the EC50 amounted to 87.7 µM and the pD2 was 4.01.
Turning to `CC(C)(CO[N+](=O)[O-])C(=O)O`, the EC50 turned out to be 14.7 µM and the pD2 is 4.83.
`O=[N+]([O-])O[C@H]1CO[C@H]2[C@@H]1OC[C@H]2O[N+](=O)[O-]` [ISOSORBIDE DINITRATE]: the EC50 came out at 0.424 µM and the pD2 amounted to 6.37.
Consider `O=[N+]([O-])OCC(CO)(CO)CO` [PENTAERYTHRITYL MONONITRATE], for which the EC50 was 72.5 µM and the pD2 is 4.14.
For `O=C(O)CCO[N+](=O)[O-]`, the EC50 is 9.56 µM and the pD2 came out at 5.02.
In the case of `O=[N+]([O-])OC1COC2C(O)COC12` (stereo unspecified), the EC50 turned out to be 33.2 µM and the pD2 worked out at 4.48.
As to `CC(O[N+](=O)[O-])C(=O)c1ccccc1` (stereo unspecified), the EC50 was 1.54 µM and the pD2 came to 5.81.
With `COC(=O)CCO[N+](=O)[O-]`, the EC50 came to 1.03 µM and the pD2 came to 5.99.
Consider `O=[N+]([O-])OCC(CO[N+](=O)[O-])O[N+](=O)[O-]` [NITROGLYCERIN], for which the EC50 came out at 0.0356 µM and the pD2 was determined as 7.44.
`NCCO[N+](=O)[O-]` [AMINOETHYL NITRATE]: the EC50 is 0.0315 µM and the pD2 is 7.5.
Take `O=[N+]([O-])OCc1ccccc1`: the EC50 amounted to 0.412 µM and the pD2 turned out to be 6.34.
Take `CCCCO[N+](=O)[O-]`: the EC50 was 141 µM and the pD2 is 3.85.
Taken in the same sequence, the figures for `O=[N+]([O-])OCCS(=O)(=O)O` were 33.5 µM and 4.48.

Source of the values: ChEMBL document CHEMBL1140479, “NO donors. Part 16: investigations on structure-activity relationships of organic mononitrates reveal 2-nitrooxyethylammoniumnitrate as a high potent vasodilator” (Bioorg Med Chem Lett, 2007).
